An excerpt weighted towards active compounds, which were near 0.86% of everything screened.
CCR6 antag: CCR6 receptor antagonists, primary screen, cell-based, CHO-K1, luminescence, beta-arrestin, uHTS; CHO-K1 CCR6 PathHunter beta-arrestin, CCL20-stimulated; C-C chemokine receptor type 6 (Homo sapiens), P51684; AID 493098, 2011; inhibition, % at 20 µM; 340,000 compounds, 0.49% hits;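 active = compounds whose inhibition of the agonist-driven luminescence signal at 20 µM reaches about 50%, limit read from the data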;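 note: cells stimulated with CCL20 at 14 nM final; plate controls were DMSO with CCL20 for no effect and DMSO without agonist for full effect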
APJ ag: agonists of human apelin receptor APJ, primary screen, CHO-K1 cells, PathHunter beta-arrestin, luminescence. P35414. 0% DMSO wells, 100% apelin. activation, % at 20 µM. 330,000 compounds, 0.11% hits. AID 2520, 2010;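 active = activation more than six SD over the plate average, tested at 20 µM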;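 note: 0% = DMSO alone and 100% = apelin-13 at 10 nM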
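Test system: CHO-K1 APJ beta-arrestin complementation cell line | Compound: Single test compound dose, 20 µM final, 1% DMSO | Incubation: Compound 90 min 25 °C, reagent 1 h | Measured by: beta-gal luminescence | Read-out basis: APJ–arrestin association signal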
APJ antagonist: antagonists of human apelin receptor APJ, primary screen, CHO-K1 cells, beta-arrestin complementation, luminescence | P35414 | inhibition, % at 20 µM | 330,000 compounds, 0.32% hits | AID 2521, 2010;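 active = inhibition above about 40% at 20 µM, limit read from the data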;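 note: cells challenged with 10 nM apelin-13 agonist together with compound; plate controls were apelin-13 plus DMSO wells for no effect and DMSO wells lacking apelin-13 for full effect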
CXCR6 block: CXCR6 receptor inhibitors, primary screen, cell-based, beta-arrestin, luminescence, CHO-K1 PathHunter, 1536-well | inhibition, % at 20 µM | AID 602244, 2012 | 360,000 compounds, 0.36% hits | C-X-C chemokine receptor type 6 (Homo sapiens), O00574; in the data active = inhibition above about 34%, passing the limit was not always enough;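 note: antagonist mode with CXCL16 agonist at 10 nM final; 0% = 10 nM CXCL16 with DMSO and 100% = unstimulated wells without agonist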
DAGLB inhibitor: DAGLB lipase inhibitors, primary screen, biochemical, fluorescence, HTS; 340,000 compounds, 0.059% hits; AID 504411, 2011; HEK293T DAGLB membrane lysate, EnzChek fluorogenic substrate; inhibition, % at 5.17 µM; in the data active = inhibition above about 34%;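 note: 0% = enzyme with vehicle and 100% = wells lacking enzyme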
Target sequence (Q8NCG7 whole entry, looked up): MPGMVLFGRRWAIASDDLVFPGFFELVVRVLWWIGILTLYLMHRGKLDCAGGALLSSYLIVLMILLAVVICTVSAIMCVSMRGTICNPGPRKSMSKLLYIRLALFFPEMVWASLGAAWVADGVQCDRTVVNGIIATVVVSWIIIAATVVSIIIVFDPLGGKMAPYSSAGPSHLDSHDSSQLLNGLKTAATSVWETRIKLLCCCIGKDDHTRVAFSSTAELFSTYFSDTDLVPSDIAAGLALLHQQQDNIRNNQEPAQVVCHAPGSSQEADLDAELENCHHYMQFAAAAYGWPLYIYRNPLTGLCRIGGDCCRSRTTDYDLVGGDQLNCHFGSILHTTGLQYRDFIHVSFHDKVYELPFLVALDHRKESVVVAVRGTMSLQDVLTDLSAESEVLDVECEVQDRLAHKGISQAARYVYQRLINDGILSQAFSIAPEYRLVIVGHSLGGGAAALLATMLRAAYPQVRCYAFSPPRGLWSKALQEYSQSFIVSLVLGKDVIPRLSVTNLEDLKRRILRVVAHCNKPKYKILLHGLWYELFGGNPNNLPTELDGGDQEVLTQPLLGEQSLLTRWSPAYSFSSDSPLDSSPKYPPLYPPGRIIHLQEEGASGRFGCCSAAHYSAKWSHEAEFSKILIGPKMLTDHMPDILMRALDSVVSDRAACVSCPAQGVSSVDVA
iPSC survival up: enhancers of single-cell hiPSC survival, primary screen, ATPlite luminescence; 100% = ROCK inhibitor wells, 0% = DMSO; survival enhancement, % at 20 µM; 360,000 compounds, 0.044% hits; AID 602274, 2012; in the data active = survival enhancement above about 18%;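 note: cells exposed to compounds for 16 hours before the ATP read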
APJ antag conf: APJ antagonists blocking beta-arrestin recruitment, confirmation, cell-based, luminescence, single concentration, uHTS hits | inhibition, % at 20 µM | antagonist mode | shares compounds with APJ antagonist | 950 compounds, 66% hits; in the data active = inhibition above about 50%
* marks the source's active call; other numbers are inactive results; . = not tested or not shown.

SMILES	CCR6 antag	APJ ag	APJ antagonist	CXCR6 block	DAGLB inhibitor	iPSC survival up	APJ antag conf
COc1cc(/C=C/c2ccc3cccc(OC)c3n2)c(O)c([N+](=O)[O-])c1	53.8*	-6.5	44.4*	42.0*	4.8	0.0	73.8*
CCc1ccc(NC(=O)CSc2ccccn2)cc1	6.1	-2.6	3.4	2.4	-2.4	0.9	.
O=C1OCC(CO)(CO)N=C1NNc1ccccc1[N+](=O)[O-]	4.4	-4.6	-2.8	-3.9	1.0	0.4	.
Cc1cccc(C(=O)NC(C(=O)Nc2nc(-c3ccccn3)cs2)C(C)C)c1 (stereo not drawn)	10.1	-2.0	-9.4	-5.8	0.2	-0.2	.
Cc1ccc(C(=O)NC(=S)Nc2cccc3nsnc23)cc1	45.4	-3.1	9.2	12.3	-3.6	-1.4	.
Oc1ccc(F)c2cccnc12	37.9	-1.8	-16.6	28.5	5.2	1.0	.
Cc1ccc(OCC(=O)Nc2cccc3ccccc23)c([N+](=O)[O-])n1	10.7	-1.8	1.8	1.3	-3.2	-0.2	.
COCCn1c(=O)c2c(nc3n2CCCN3CCc2ccc(OC)c(OC)c2)n(C)c1=O	16.4	-0.8	-7.6	-1.6	-1.9	1.1	.
CC(C)N1CC2(CC(c3ccccc3C(F)(F)F)=NO2)CN1C(=O)c1ccc(C(C)(C)C)cc1 (stereo not drawn)	.	.	.	2.4	-9.2	-1.8	.
CCOc1cc(/C=C2\SC(=S)N(NS(=O)(=O)c3ccc(C)cc3)C2=O)ccc1O	33.0	-4.2	40.8*	24.3	5.8	-0.6	88.3*
CC(=O)C1=NOC2C(=O)N(c3ccccc3)C(=O)C12 (stereo not drawn)	22.2	-1.9	11.1	6.7	-0.1	-0.3	.
N#CCCN(C(=O)COC(=O)CCc1nc2ccccc2c(=O)[nH]1)c1ccc(F)cc1	3.3	-3.3	4.4	6.3	1.3	0.2	.
OCCN1C[C@H](O)[C@@H](O)[C@H](O)[C@H]1CO	.	-11.7	43.2*	.	.	.	65.1*
O=C(c1ccccc1)N1CCN(C(=O)N2CCOCC2)CC1	-6.5	2.5	2.4	-6.4	0.1	2.4	.
COc1cccc(N2CC(C)Cn3c2nc2c3c(=O)[nH]c(=O)n2C)c1 (stereo not drawn)	41.4	-5.6	45.7*	44.2*	2.9	0.3	79.3*
O=C(NC1CCCC1)c1cccc(Oc2ccccc2)c1	14.9	-1.3	11.7	-5.9	-4.0	-0.6	.
CN1C(=O)/C(=C2/C=Cc3ccccc3N2CCCS(=O)(=O)O)SC1=S	58.0*	-8.5	47.1*	37.5	16.6	-1.8	95.9*
Oc1ccc(N=Nc2ccccc2C(F)(F)F)c2cccnc12	57.8*	-11.2	48.5*	21.8	0.5	-0.7	103.3*
CCOC(=O)c1c(SC)n(-c2ccccc2)c(=S)n(-c2ccccc2)c1=O	9.8	.	.	8.0	-4.8	-0.7	.
CC(C)Cc1nc2oc3c(Cl)ncnc3c2c2c1CCC2	22.7	-2.1	40.8*	14.8	-4.6	1.3	86.4*
CCCCCCCc1ccc(C2NC(=S)NC3=C2C(=O)c2ccccc23)cc1 (stereo not drawn)	13.0	-5.0	56.2*	.	.	.	23.2
COc1ccc([C@H]2C=C(C(=O)O)O[C@@H](OCCCCO)C2)cc1	-5.2	5.8	-1.3	-2.5	2.3	10.6	.
CCc1nccn1CCC(=O)NC1CCCc2c1cnn2-c1ccc(F)cc1F (stereo not drawn)	4.6	0.2	18.5	-4.4	-3.8	0.5	.
CC1(c2nnnn2-c2ccc3c(c2)OCCO3)CCC(=O)N1CC1CCCCC1 (stereo not drawn)	.	.	.	-0.1	.	-0.4	.
Cc1ccc(C(C#N)c2ccc3c(C(F)(F)F)cc(C(F)(F)F)nc3n2)cc1 (stereo not drawn)	53.6*	-5.8	49.1*	35.1	10.1	-3.4	79.7*
SMILES	CCR6 antag	APJ ag	APJ antagonist	CXCR6 block	DAGLB inhibitor	iPSC survival up	APJ antag conf
O=C(CNC(=O)c1ccc(Br)o1)OCC(=O)c1cccc([N+](=O)[O-])c1	83.2*	-9.9	62.5*	32.7	0.2	0.9	62.0*
Cc1ccc(C(=O)Sc2cccccc2=O)cc1	92.2*	-8.6	85.1*	83.5*	3.3	1.8	102.0*
O=C1OCC(CO)(CO)N=C1NNc1cc(Cl)ccc1Cl	33.5	-11.4	69.8*	31.7	-1.2	-0.5	74.1*
Cc1ccc(C)c(S(=O)(=O)Nc2ccc(O)c(C(=O)O)c2)c1	-3.3	0.5	47.8*	4.1	-2.3	-1.3	36.1
NC(=O)c1sc2nc3c(c(-c4ccc(Cl)cc4)c2c1N)CCCC3	13.7	-9.5	51.9*	3.5	2.5	-0.8	18.2
O=C(CNc1ccc(Br)cc1)c1ccc(Br)s1	66.3*	-16.1	65.8*	41.4*	-3.0	-0.1	107.7*
O=C(OCC(=O)c1ccc(Cl)cc1Cl)c1ccc2c(c1)C(=O)N(c1cccc3ncccc13)C2=O	44.1	-9.0	55.5*	8.5	-0.2	-2.9	72.8*
CCC(C)(C)C1CCC(=NNC(=S)Nc2ccccc2)CC1 (stereo not drawn)	31.4	-5.2	8.1	6.8	-0.4	-0.6	.
CC(=O)Nc1nc(C)c(-c2csc(Nc3cccc([N+](=O)[O-])c3)n2)s1	20.7	-2.3	20.0	5.3	3.0	0.5	.
CCn1c(CO)nc2c1c(=O)[nH]c(=O)n2Cc1ccccc1	63.5*	-7.5	52.6*	46.3*	-0.4	1.8	84.5*
CCCOc1cccc(C2C(C(=O)c3cc4ccccc4o3)=C(O)C(=O)N2c2cc(C)on2)c1 (stereo not drawn)	5.1	-4.1	47.1*	-1.5	7.6	-0.2	35.1
CN1C(=O)/C(=C/c2ccc(O)c([N+](=O)[O-])c2)N(C)C1=S	56.8*	-8.4	46.4*	43.1*	15.8	-0.8	84.8*
CC(=O)Nc1ccc(NC(=O)CN2C(=O)COc3ccc(S(=O)(=O)N4CCOCC4)cc32)cc1	7.4	-4.6	19.5	-0.8	-0.3	0.1	.
C=CCN1C(=O)/C(=C/C=C2/N(CC)c3ccc(S(=O)(=O)N(C)C)cc3N2CC)SC1=S	63.6*	-6.7	52.0*	37.3	-45.5	-0.9	106.5*
O=C(COC(=O)c1ccc2c(c1)C(=O)N(c1cccc3ncccc13)C2=O)c1ccc(Cl)cc1	10.7	-2.0	10.4	7.2	-0.5	1.9	.
COCCNC(=S)N/N=C(\C)c1ccc(Cl)c(Cl)c1	15.4	-3.8	10.8	1.0	-1.5	-0.7	.
COc1ccccc1-c1cc(C(F)(F)F)nc(S(=O)(=O)CCCC(=O)NC(C)C)n1	13.8	0.7	5.2	15.6	-5.5	-6.2	.
